Data reported in PubChem BioAssay AID463210 (The Scripps Research Institute Molecular Screening Center, 2010).
Screen size: about 330,000 compounds; about 300 (0.091%) were called active. This is one part of a sample in which actives are shown more often than they occur. Values without a mark were called inactive.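 The calls were made as follows: active = percent activation above the screen-wide mean plus 3 SD (cut at about 25% in these data); inactive = the rest.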

target: Caspase-7 (Homo sapiens) (UniProt P55210); assay: procaspase-7 activators, primary screen, counter-screen for procaspase-3 activator project, biochemical, absorbance, HTS, human (AID 463210); details: recombinant procaspase-7, Ac-DEVD-pNA absorbance 405 nm; at 8.5 µM; hits give high values; D23A/D198A/D206A triple mutant, cannot self-cleave; scale: DMSO 0, 5 µM enzyme 100
Procedure, shortened: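 System: Uncleavable procaspase-7 mutant enzyme; Amount: 2 µM procaspase-7 mutant as dispensed; Schedule: 1 h compound preincubation, 2 h substrate cleavage, 25 °C; Measured by: 405 nm absorbance of p-nitroaniline; Evaluation: percent activation from buffer-corrected 0–120 min absorbance change; Control set: low DMSO alone, high DMSO plus 5 µM PC-7.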

Sequence of Caspase-7 (Homo sapiens) (P55210 whole entry D23A/D198A/D206A): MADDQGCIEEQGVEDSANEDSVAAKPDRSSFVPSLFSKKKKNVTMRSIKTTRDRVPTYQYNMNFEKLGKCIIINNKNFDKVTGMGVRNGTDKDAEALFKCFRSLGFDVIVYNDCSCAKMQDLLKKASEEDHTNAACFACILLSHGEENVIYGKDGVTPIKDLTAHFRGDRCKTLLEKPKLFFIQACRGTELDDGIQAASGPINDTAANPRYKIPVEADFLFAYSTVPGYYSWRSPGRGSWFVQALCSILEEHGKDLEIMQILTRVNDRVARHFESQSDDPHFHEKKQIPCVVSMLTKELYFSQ

Row | SMILES | activation
1 | Cn1c(C(=O)O)ccc1S(=O)(=O)N(Cc1ccccc1)Cc1ccccc1 | -2.76%
2 | O=C1OCCN1C(=O)[C@H]1[C@H](c2ccc(Cl)cc2)C(c2cccc(Cl)c2)=NN1c1ccc(Br)cc1 | 10.5%
3 | CC1(C)C(C=C(Cl)Cl)C1C(=O)NC(O)C(=O)c1ccccc1 (centres undefined) | 6.56%
4 | COc1ccc(C2(C)ON(c3ccccc3C(F)(F)F)C2=O)cc1 (centres undefined) | 2.15%
5 | O=C(NC1CCc2ccccc21)C12CN(Cc3ccccc3)CC1C(c1cccc([N+](=O)[O-])c1)=NO2 (centres undefined) | 7.39%
6 | COc1ccc(Nc2ncnc3sc(-c4ccccc4)cc23)c(OC)c1 | 47.3% (active)
7 | Cn1cc(S(=O)(=O)NC(c2ccccc2)c2ccccc2)c(=O)n(C)c1=O | 8.63%
8 | COc1ccc2sc(-c3ccc(S(C)(=O)=O)cc3)c(C#Cc3cncn3C)c2c1 | 32.4% (active)
9 | CCOC(=O)Cn1c2c(c(-c3ccccc3OC)cc1=O)CCCC2 | 0.27%
10 | O=S(=O)(Oc1ccccc1C(=S)N1CCOCC1)c1ccc(Cl)cc1 | 5.11%
11 | O=C(c1cccc(-n2cccc2)c1)N1CCN(S(=O)(=O)c2ccc(F)cc2)CC1 | 3.36%
12 | C=CCN(c1ccccc1C(=O)NCC(=O)OCC)S(=O)(=O)c1ccc(C)cc1 | 4.75%
13 | O=C(O)CCS(=O)(=O)c1ccc(-c2ccccc2)cc1 | 6.38%
14 | Cn1cnnc1SCc1nnc(-c2ccccc2Br)o1 | 2.67%
15 | O=C1CCCCN1CCCC(=O)N1CCCC(Nc2ccc(F)cc2)C1 (centres undefined) | -11.7%
16 | CC(=O)Oc1ccc2c(C)c(CC(C)O)c(=O)oc2c1 (centres undefined) | 29.6% (active)
17 | CC(C)C(c1nnnn1C(C)(C)C)N1CCN(Cc2cccnc2)CC1 (centres undefined) | -6.66%
18 | O=C(O)c1cc(S(=O)(=O)NC2CCCc3ccccc32)ccc1O (centres undefined) | -8.22%
19 | CCOC(=O)[C@@H]1[C@H]2COc3cc(OC)ccc3[C@@H]2N2C(=O)N(c3cccc(C)c3)C(=O)[C@@]12C | -1.89%
20 | COC(=O)c1ccc(N2CCOCC2)c(NC(=O)c2ccc(Br)o2)c1 | 1.06%
21 | Cc1ccc(-c2csc(N3CCN(c4cc5c(cc4Cl)nc(-c4ccncc4)n5CCOCCO)CC3)n2)cc1 | 1.55%
22 | COc1ccc(S(=O)(=O)NCC2CCCN(C(=O)c3occc3C)C2)cc1 (centres undefined) | -3.49%
23 | O=C(COc1ccccc1Cl)N1N=C(c2cccs2)CC1c1ccco1 (centres undefined) | -20%
24 | O=C1OCCN1C(=O)[C@H]1[C@H](c2ccccc2)C(c2ccc(F)cc2)=NN1c1ccccc1 | -10.3%
